STEP block – blocks human striatal-enriched tyrosine phosphatase. P54829. recombinant STEP, OMFP fluorogenic substrate, fluorescence. inhibition, % at 20 µM. actives 0.25% (n = 360,000);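 active means inhibition at 20 µM, scaled per plate between control wells, above about 37%, limit read from the data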;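 further: 0% = DMSO with enzyme and substrate and 100% = substrate only without enzyme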
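Assay system: isolated STEP enzyme / Timing: 20 min at room temperature, dark / Doses: 20 µM, 1% DMSO / Technique: fluorescence intensity, excitation 480 nm, emission 540 nm / Reagent: fluorogenic phosphatase substrate OMFP at 25 µM final / Measure: percent inhibition scaled to no-enzyme and uninhibited-enzyme controls, plate-pattern corrected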
Scp-1 inhibitor – Scp-1 (human) phosphatase inhibition. Q9GZU7. Recombinant Scp1, phosphopeptide, malachite green phosphate absorbance. inhibition, % at 20 µM. actives 0.88% (n = 340,000). AID 493091;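 active means inhibition above about 50% at 20 µM, limit read from the data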;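 further: plate controls were DMSO wells with enzyme for no effect and wells lacking enzyme for full effect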
Target sequence (Q9GZU7 76-261 limits assumed): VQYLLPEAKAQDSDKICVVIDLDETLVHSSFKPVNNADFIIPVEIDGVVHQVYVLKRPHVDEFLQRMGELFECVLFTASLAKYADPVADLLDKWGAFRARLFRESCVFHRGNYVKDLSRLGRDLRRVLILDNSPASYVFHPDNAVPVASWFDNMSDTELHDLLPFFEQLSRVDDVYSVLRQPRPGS
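Material: truncated SCP-1 phosphatase (76-261aa) / Buffer or medium: 50 mM Tris acetate pH 5.5, 0.005% Tween-20, 10 mM MgCl2 / Compound dosing: one concentration, 20 µM, with 1.0% DMSO / Incubation: 45 min room-temperature reaction, 5 min colour, 30 min stabiliser / Detection: colorimetric free-phosphate detection, absorbance 630 nm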
LMPTP inh – blocks human LMPTP phosphatase; recombinant LMPTP-A, OMFP fluorogenic substrate, fluorescence intensity; inhibition, % at 20 µM; actives 0.22% (n = 360,000); P24666; AID 651560;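 active means compounds that cut the enzyme signal by at least half of the control window in the single-dose screen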;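 further: plate controls were DMSO wells with enzyme plus substrate for no effect and substrate without enzyme for full effect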
Target sequence (P24666 whole entry, looked up): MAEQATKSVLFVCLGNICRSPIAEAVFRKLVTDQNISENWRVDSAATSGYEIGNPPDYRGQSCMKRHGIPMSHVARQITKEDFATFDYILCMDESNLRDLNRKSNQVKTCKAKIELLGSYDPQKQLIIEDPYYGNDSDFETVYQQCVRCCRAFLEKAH
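Test system: LMPTP-A phosphatase enzyme. Amount: LMPTP-A at 0.625 nM final in the reaction. Reagent: OMFP substrate, 400 µM final. Times: 50 min at room temperature. Signal: endpoint fluorescence intensity from OMFP dephosphorylation. Read-out basis: % inhibition. Benchmarks: no-enzyme and uninhibited controls.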
SUMO1 PPI mod – alters human SUMO1 binding to SIM partners. P63165. SUMO1 binding to a labelled peptide, TR-FRET, 1 h. inhibition, % at 20 µM. actives 0.33% (n = 360,000). AID 602429; in the data active means inhibition above about 37%
Target sequence (P63165 whole entry, looked up): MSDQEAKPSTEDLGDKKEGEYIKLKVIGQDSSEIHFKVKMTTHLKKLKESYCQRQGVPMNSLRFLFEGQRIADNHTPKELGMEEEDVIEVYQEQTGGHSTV
GRK2 inh – human GRK2 inhibition via aptamer displacement | bead flow cytometry, FAM-aptamer displacement from GRK2 | actives 0.59% (n = 330,000) | inhibition of aptamer binding, % at 10 µM;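 active means inhibition of aptamer binding above 40%, roughly 3 SD of noise, on plates passing a quality check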;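 further: median bead fluorescence of bound FAM aptamer so fluorescent compounds give negative values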
DNMT1 block – blocks human DNA methyltransferase DNMT1. P26358. DNMT1 molecular beacon, Hinp1I cleavage, fluorescence. inhibition (reported as % activation of signal), % at 10 µM. actives 0.83% (n = 360,000); in the data active means inhibition above about 50%
* = called active by the depositor. In the library only some 2.1% were active in any assay of this set; here they are far more common.

`Cc1ccc(OCc2nnc(SCC(N)=O)n2N)cc1` gave STEP block -2.9, Scp-1 inhibitor -4.3, LMPTP inh -0.6, SUMO1 PPI mod 44.0*, GRK2 inh 0.0 and DNMT1 block -1.4.
`COc1ccc(-c2c(C#Cc3ccsc3)c3ccccc3n2C)cc1` gave STEP block 0.2, Scp-1 inhibitor 46.0, LMPTP inh 50.8*, SUMO1 PPI mod 1.5, GRK2 inh 3.0 and DNMT1 block 32.5.
Screening O=C1NC[C@H](Cc2ccccc2)N(CC2CCN(CCC34CC5CC(CC(C5)C3)C4)CC2)C1=O returned STEP block 0.7, Scp-1 inhibitor 12.6, LMPTP inh 2.2, SUMO1 PPI mod -4.8 and DNMT1 block 3.1.
CC(C)(C)c1ccc(S(=O)(=O)Nc2ccc(C(O)(C(F)(F)F)C(F)(F)F)cc2)cc1 was read as STEP block -2.6, LMPTP inh 1.9, SUMO1 PPI mod 2.9 and DNMT1 block -33.6.
Screening Cc1cccc(OCC(=O)NNC(=O)c2ccc([N+](=O)[O-])cc2)c1 returned STEP block 1.2, Scp-1 inhibitor -0.7, LMPTP inh -0.1, SUMO1 PPI mod -17.2, GRK2 inh 0.0 and DNMT1 block -1.5.
CC(=O)Nc1ccc(-c2ccc3nnc(C)n3n2)cc1 was read as STEP block 0.8, Scp-1 inhibitor -15.5, LMPTP inh -1.5, SUMO1 PPI mod -19.6, GRK2 inh 0.0 and DNMT1 block 1.0.
O=C1N(c2ccccc2)c2ccccc2[C@]12C[C@H](O)CO2 was read as LMPTP inh -1.0 and SUMO1 PPI mod -1.1.
`CC1(C(=O)NCc2ccccc2)CSCC(=O)N1Cc1ccco1` (centres undefined) gave LMPTP inh -1.6 and SUMO1 PPI mod -4.7.
CCCCc1ccc(S(=O)(=O)NC(=O)C2(C)CCN2C(=O)CC2CC2)cc1 (centres undefined) was read as STEP block -3.0, LMPTP inh -1.0, SUMO1 PPI mod 2.0 and DNMT1 block 8.8.
For c1coc(-c2nc(-c3ccco3)c(-c3ccco3)nc2-c2ccco2)c1 the results were STEP block 94.1*, Scp-1 inhibitor 92.7*, LMPTP inh 81.8*, SUMO1 PPI mod 83.2*, GRK2 inh 0.0 and DNMT1 block 116.8*.
`CC(C)CSCC1OC(n2cnc3c(N)nccc32)C(O)C1O` (centres undefined) gave STEP block 1.2, LMPTP inh 1.8, SUMO1 PPI mod 4.1 and DNMT1 block -1.0.
COc1ccc(OCC(=O)OCC(=O)Nc2ccc3[nH]c(=O)[nH]c3c2)cc1 was read as STEP block -2.3, Scp-1 inhibitor -7.5, LMPTP inh -2.0, SUMO1 PPI mod 61.9*, GRK2 inh 0.0 and DNMT1 block 5.4.
`Cc1ccccc1-c1cc2nc(Oc3cccc4ccccc34)n(C)c(=O)c2s1` gave STEP block 4.5, LMPTP inh 0.4, SUMO1 PPI mod -11.5 and DNMT1 block -9.8.
Screening CCc1ccc(Nc2n[n+](-c3ccccc3)c(-c3c(Cl)cccc3Cl)s2)cc1 returned STEP block 2.9, Scp-1 inhibitor 19.6, LMPTP inh 70.5*, SUMO1 PPI mod -34.2, GRK2 inh 0.0 and DNMT1 block -0.4.
For O=C1Nc2c(Cl)cccc2C1=O the results were STEP block 3.8, LMPTP inh 0.6, SUMO1 PPI mod -1.9 and DNMT1 block -22.9.
Screening C=C1C(=O)c2sccc2C(c2ccc(OC)c(OC)c2)C1COC(C)=O (centres undefined) returned STEP block 0.6, Scp-1 inhibitor 7.1, LMPTP inh 1.2, SUMO1 PPI mod -7.9 and DNMT1 block 1.0.
`COc1ccc(NS(=O)(=O)c2cccc(C(=O)NN=Cc3ccc(O)c(OC)c3)c2)cc1` gave STEP block -1.0, Scp-1 inhibitor -12.4, LMPTP inh 1.9, SUMO1 PPI mod 63.4*, GRK2 inh 0.0 and DNMT1 block -3.0.
For N#CC(=Cc1ccnc2ccccc12)c1ccccc1 the results were STEP block 2.2, LMPTP inh 3.8, SUMO1 PPI mod -6.4 and DNMT1 block -2.1.
Screening N#C/C(=C\c1ccc(-c2ccccc2[N+](=O)[O-])o1)C(=O)Nc1nc(-c2cccs2)cs1 returned STEP block 0.4, Scp-1 inhibitor -4.6, LMPTP inh 4.1, SUMO1 PPI mod 6.2, GRK2 inh 56.0* and DNMT1 block 28.2.
Screening COc1ccc(-c2cc(C#N)nc(N3CCN(C)CC3)n2)cc1 returned STEP block -0.8, Scp-1 inhibitor -5.1, LMPTP inh 0.0, SUMO1 PPI mod -12.1, GRK2 inh 0.0 and DNMT1 block 2.5.
`COc1cccc(NC(=O)N(C)C[C@@H]2OCc3cnnn3CCCC(=O)N([C@@H](C)CO)C[C@H]2C)c1` gave STEP block 2.0, LMPTP inh -1.8, SUMO1 PPI mod 1.4 and DNMT1 block 0.0.
Screening O=S(=O)(/C=C/C=C/S(=O)(=O)c1ccccc1)c1ccccc1 returned STEP block 0.9, Scp-1 inhibitor -0.3, LMPTP inh 0.2, SUMO1 PPI mod 40.5* and DNMT1 block 14.4.
`CCCN1CCN(C(=O)Cn2cnc3sc(C)c(S(=O)(=O)N4CCC(C)CC4)c3c2=O)CC1` gave STEP block -1.9, Scp-1 inhibitor -5.8, LMPTP inh -0.9, SUMO1 PPI mod 47.7*, GRK2 inh 0.0 and DNMT1 block 15.9.
CC(C)COC(=O)N1CCCCC1c1cc(C(=O)NCc2ccc(F)cc2)no1 (centres undefined) was read as STEP block -0.1, LMPTP inh 0.8, SUMO1 PPI mod 7.4 and DNMT1 block 2.0.
`COc1cccc(CNS(=O)(=O)c2ccc3c(c2)N(C(C)=O)CCO3)c1` gave STEP block 42.3*, Scp-1 inhibitor 23.7, LMPTP inh 9.0, SUMO1 PPI mod 3.5, GRK2 inh 12.0 and DNMT1 block 23.6.
`NC(Cc1ccccc1)c1csc(Nc2nccc(C(F)(F)F)n2)n1` (centres undefined) gave STEP block 2.3, LMPTP inh -3.9, SUMO1 PPI mod -3.2 and DNMT1 block -3.5.

Assay outcomes (PubChem BioAssay)
